The source made the active and inactive calls. The calls are words filed in the database; no cut-off is given here.
How the values were obtained:
[1] = target: T1, Diacylglycerol lipase-beta (Homo sapiens) (UniProt Q8NCG7); experiment: Inhibition of recombinant DAGLbeta expressed in HEK293 cells assessed as hydrolysis of 1-stearoyl-2-arachidonoyl-glycerol to 2-AG at 25 uM after 30 mins by LC-MS method; assay type: cell-based
T1 sequence (whole entry): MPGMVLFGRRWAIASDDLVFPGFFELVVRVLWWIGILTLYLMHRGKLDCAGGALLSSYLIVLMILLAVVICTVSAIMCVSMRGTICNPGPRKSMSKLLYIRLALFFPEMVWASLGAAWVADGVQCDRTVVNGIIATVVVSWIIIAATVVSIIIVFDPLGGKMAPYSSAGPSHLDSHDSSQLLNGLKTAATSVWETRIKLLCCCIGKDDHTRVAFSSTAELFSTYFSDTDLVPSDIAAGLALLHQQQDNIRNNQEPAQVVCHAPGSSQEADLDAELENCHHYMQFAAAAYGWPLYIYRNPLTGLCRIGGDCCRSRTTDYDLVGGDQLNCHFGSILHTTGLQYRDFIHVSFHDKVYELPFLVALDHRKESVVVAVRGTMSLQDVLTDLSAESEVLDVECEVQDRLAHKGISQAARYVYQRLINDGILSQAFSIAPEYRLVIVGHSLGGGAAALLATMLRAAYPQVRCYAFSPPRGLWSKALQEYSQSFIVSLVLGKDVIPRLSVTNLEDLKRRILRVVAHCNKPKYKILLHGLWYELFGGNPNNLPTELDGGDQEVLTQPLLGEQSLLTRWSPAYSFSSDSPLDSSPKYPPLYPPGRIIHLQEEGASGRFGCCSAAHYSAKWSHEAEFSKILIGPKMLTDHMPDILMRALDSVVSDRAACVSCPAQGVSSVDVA

[2] = target: T2, Cytosolic phospholipase A2 (Homo sapiens) (UniProt P47712); experiment: Inhibition of recombinant cPLA2 4a expressed in HEK293 cells assessed as hydrolysis of PAPC to arachidonic acid at 20 uM TLC assay; assay type: cell-based
T2 sequence (whole entry): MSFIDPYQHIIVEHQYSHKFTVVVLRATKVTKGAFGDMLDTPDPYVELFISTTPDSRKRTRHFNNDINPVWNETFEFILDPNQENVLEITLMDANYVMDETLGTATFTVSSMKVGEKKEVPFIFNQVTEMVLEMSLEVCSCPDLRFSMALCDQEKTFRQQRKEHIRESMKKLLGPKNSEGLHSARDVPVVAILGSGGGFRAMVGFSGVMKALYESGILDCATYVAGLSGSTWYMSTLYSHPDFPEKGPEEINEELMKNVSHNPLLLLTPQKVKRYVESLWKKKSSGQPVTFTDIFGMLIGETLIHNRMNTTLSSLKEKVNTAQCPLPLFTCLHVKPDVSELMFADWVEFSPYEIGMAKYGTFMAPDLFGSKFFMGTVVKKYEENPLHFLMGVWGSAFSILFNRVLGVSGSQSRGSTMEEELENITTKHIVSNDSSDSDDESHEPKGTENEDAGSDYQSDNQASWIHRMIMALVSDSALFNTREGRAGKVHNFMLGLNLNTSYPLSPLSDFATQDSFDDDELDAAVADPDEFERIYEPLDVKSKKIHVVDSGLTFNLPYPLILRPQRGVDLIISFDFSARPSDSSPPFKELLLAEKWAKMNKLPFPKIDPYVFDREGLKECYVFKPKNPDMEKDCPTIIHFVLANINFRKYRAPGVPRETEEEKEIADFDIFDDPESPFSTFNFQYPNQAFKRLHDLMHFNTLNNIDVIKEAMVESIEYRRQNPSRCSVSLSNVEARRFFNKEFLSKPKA

Mus musculus [3] = experiment: Inhibition of GPID in C57B1/6J mouse brain membrane at 16 mg/kg, ip after 4 hrs by competitive activity-based protein profiling-MudPIT method; assay type: functional, organism-based; parameters: dose 16 mg/kg
Outline: (§1)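 After i.p. dosing in 4:1 PEG300:Tween80, male C57Bl/6J mice were killed at 4 h. Brain membrane proteomes from treated and vehicle mice were labelled with FP-biotin. Labelled proteins were enriched on avidin, digested on-bead with trypsin and analysed by multidimensional LC-MS. Proteins were identified by SEQUEST, and dosed samples were compared with vehicle.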

Mus musculus [4] = experiment: Inhibition of ACOT2 in C57B1/6J mouse brain membrane at 16 mg/kg, ip after 4 hrs by competitive activity-based protein profiling-MudPIT method; assay type: functional, organism-based; parameters: dose 16 mg/kg
Outline: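 Mice were dosed 16 mg kg^-1 i.p. or vehicle and killed at 4 h. Brain membrane proteomes were labelled with FP-biotin, avidin-enriched, trypsin-digested on bead, analysed by multidimensional LC-MS and identified by SEQUEST.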

Mus musculus [5] = experiment: Inhibition of NTE in C57B1/6J mouse brain membrane at 16 mg/kg, ip after 4 hrs by competitive activity-based protein profiling-MudPIT method; assay type: functional, organism-based; parameters: dose 16 mg/kg; outline: as §1
Mus musculus [6] = experiment: Inhibition of LPL1 in C57B1/6J mouse brain membrane at 16 mg/kg, ip after 4 hrs by competitive activity-based protein profiling-MudPIT method; assay type: functional, organism-based; parameters: dose 16 mg/kg; outline: as §1
Mus musculus [7] = experiment: Change in palmitic acid in intraperitoneally dosed C57B1/6J mouse brain by LC-MS; assay type: functional, organism-based
Outline: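 Male C57Bl/6J mice given 4, 8, 16 or 40 mg kg^-1 i.p. in 4:1 PEG300:Tween80 at 4 μl g^-1, or vehicle, and killed after 4 h. Whole-brain lipids were quantified by LC-MS.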

Mus musculus [8] = experiment: Inhibition of FAAH in C57B1/6J mouse brain membrane assessed as elevated level of anandamide at 10 mg/kg, ip by competitive activity-based protein profiling method; assay type: functional, organism-based; parameters: dose 10 mg/kg
Mus musculus [9] = experiment: Effect on interstitial level of AEA in C57B1/6 mouse nucleus accumbens at 10 mg/kg, ip by following neuronal depolarization by microdialysis; assay type: functional, organism-based; parameters: dose 10 mg/kg
Outline: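 In vivo microdialysis from nucleus accumbens of C57Bl/6 mice after 10 mg kg^-1 i.p. Drug was given 1 h before neuronal depolarization, and interstitial AEA and 2-AG were measured in the dialysate.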

Mus musculus [10] = experiment: Inhibition of MAGL in C57B1/6J mouse brain membrane at 16 mg/kg, ip after 0.5 hrs by competitive activity-based protein profiling method; assay type: functional, organism-based; parameters: dose 16 mg/kg
Outline: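 Male C57Bl/6J mice (6-8 weeks, 20-26 g) given inhibitor i.p. in 4:1 v/v PEG300:Tween80 at 4 ul g^-1 (4-40 mg kg^-1); vehicle controls. Brain membrane proteomes (1 mg ml^-1 in PBS) labelled with FP-rhodamine (2 μM) for 30 min at room temperature. Readout by SDS-PAGE and in-gel fluorescence scanning, compared with vehicle.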

Mus musculus [11] = experiment: Visceral analgesic activity against C57B1/6J mouse assessed as inhibition of acetic acid-induced writhing response for 20 mins at 16 mg/kg, ip pretreated 2 hr before acetic acid challenge; assay type: functional, organism-based; parameters: dose 16 mg/kg
Outline: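 Male C57Bl/6J mice (6-8 weeks) dosed 16 mg kg^-1 i.p. in 4:1 v/v PEG300:Tween80, with vehicle controls. Assessed in the tetrad test for cannabinoid effects or in the acetic acid-induced abdominal stretching assay.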

O=C(Oc1ccc([N+](=O)[O-])cc1)N1CCC(C(O)(c2ccc3c(c2)OCO3)c2ccc3c(c2)OCO3)CC1
inhibition [1]: inactive
inhibition [2]: inactive
inhibition (Mus musculus [3]): inactive
inhibition (Mus musculus [4]): inactive
inhibition (Mus musculus [5]): inactive
inhibition (Mus musculus [6]): inactive
Activity (Mus musculus [7]): inactive
inhibition (Mus musculus [8]): Active
Activity (Mus musculus [9]): inactive
inhibition (Mus musculus [10]): Active
Activity (Mus musculus [11]): Active

Reference: ChEMBL document CHEMBL1221219, “Selective blockade of 2-arachidonoylglycerol hydrolysis produces cannabinoid behavioral effects” (Nat Chem Biol, 2009)
